Laboratory results taken from ChEMBL document CHEMBL4145545, “Synthesis and structure-activity relationships of asymmetric dimeric β-carboline derivatives as potential antitumor agents” (Eur J Med Chem, 2018).
Calls of active or inactive are those of the source. No cut-off for these calls is given here.

Assays:
Mus musculus [1] = test: Neurotoxicity in Kunming mouse assessed as jumping behavior at 5 to 500 mg/kg, ip observed continuously for first 2 hrs, intermittently for next 24 hrs and occasionally thereafter for 14 days; type: toxicity, organism-based; conditions: in vivo
How it was run: (§1)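 SPF KM mice, 6-8 weeks, 19-22 g, fasted overnight with water available. Single i.p. dose, 5.0 to 500 mg kg-1 in 0.5% CMC-Na, 10 mice per group (5 male, 5 female). Observed for behaviour, neurotoxic signs and deaths, then killed on day 14 and heart, liver and kidneys inspected macroscopically. LD50 derived graphically.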

[2] = Acute toxicity in ip dosed Kunming mouse observed continuously for first 2 hrs, intermittently for next 24 hrs and occasionally thereafter for 14 days; type: organism-based; conditions: in vivo; how it was run: as §1
Mus musculus [3] = test: Neurotoxicity in Kunming mouse assessed as supination at 5 to 500 mg/kg, ip observed continuously for first 2 hrs, intermittently for next 24 hrs and occasionally thereafter for 14 days; type: toxicity, organism-based; conditions: in vivo; how it was run: as §1
Mus musculus [4] = test: Neurotoxicity in Kunming mouse assessed as twitch at 5 to 500 mg/kg, ip observed continuously for first 2 hrs, intermittently for next 24 hrs and occasionally thereafter for 14 days; type: toxicity, organism-based; conditions: in vivo; how it was run: as §1
[5] = test system: Lewis lung carcinoma cell line; test: Cytotoxicity against mouse LLC cells assessed as cell growth inhibition after 24 hrs by MTT assay; type: functional, cell-based
How it was run: (§2)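 Cell lines grown to log phase in RPMI-1640 with 10% FBS, penicillin and streptomycin. About 10^5 cells/mL were plated and pre-incubated 24 h at 37 °C in 5% CO2. Compounds were given in DMSO, final ≤2% (v/v). MTT read-out was OD at 490 nm. Triplicate wells per concentration, each assay run ≥3 times. IC50 is 50% OD reduction versus untreated cells, calculated by the Logit method. Cisplatin was the reference.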

Sarcoma-180 [6] = test: Antitumor activity against mouse Sarcoma 180 cells implanted in mouse assessed as tumor growth inhibition at 10 mg/kg, ip administered once per day for 7 consecutive days starting from 24 hrs post tumor inoculation and measured on day 21 post tumor inoculation relative to control; type: functional; conditions: Sarcoma-180, ip, read-out: TGI
How it was run: (§3)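 Tumor cells were harvested from 7-day donor tumors, and 2×10^6 viable cells/mouse were injected s.c. in the armpit. Groups of 10 female mice received i.p. compound daily for 7 days, starting 24 h after inoculation. Controls were vehicle (negative) and CTX 30 mg/kg (positive). Body weight was recorded every 3 days. On day 21 tumors were excised and weighed, and inhibition was calculated as (C−T)/C×100 from mean tumor weights.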

HepG2 = test: Cytotoxicity against human HepG2 cells assessed as cell growth inhibition after 24 hrs by MTT assay; type: functional, cell-based; conditions: HepG2, 24 h; how it was run: as §2
Mus musculus [7] = test: Neurotoxicity in Kunming mouse assessed as tremble at 5 to 500 mg/kg, ip observed continuously for first 2 hrs, intermittently for next 24 hrs and occasionally thereafter for 14 days; type: toxicity, organism-based; conditions: in vivo; how it was run: as §1
A-375 = test: Cytotoxicity against human A375 cells assessed as cell growth inhibition after 24 hrs by MTT assay; type: functional, cell-based; conditions: A-375, 24 h; how it was run: as §2
Mus musculus [8] = test: Acute toxicity in ip dosed Kunming mouse assessed as death at higher dose up to 4 to 8 hrs; type: organism-based; conditions: in vivo; how it was run: as §1
769-P = test: Cytotoxicity against human 769-P cells assessed as cell growth inhibition after 24 hrs by MTT assay; type: functional, cell-based; how it was run: as §2
HT-29 [9] = test: Cytotoxicity against human HT-29 cells assessed as cell growth inhibition after 24 hrs by MTT assay; type: functional, cell-based; conditions: HT-29, 24 h; how it was run: as §2
SK-OV-3 = test: Cytotoxicity against human SKOV3 cells assessed as cell growth inhibition after 24 hrs by MTT assay; type: functional, cell-based; conditions: SK-OV-3, 24 h; how it was run: as §2
Mus musculus [10] = test: Cardiotoxicity in Kunming mouse at 5 to 500 mg/kg, ip after 14 days by macroscopic method; type: toxicity, organism-based; conditions: in vivo, 336 h
MCF7 = test: Cytotoxicity against human MCF7 cells assessed as cell growth inhibition after 24 hrs by MTT assay; type: functional, cell-based; conditions: MCF7, 24 h; how it was run: as §2
ECa-109 cell line = test: Cytotoxicity against human ECA109 cells assessed as cell growth inhibition after 24 hrs by MTT assay; type: functional, cell-based; conditions: ECa-109, 24 h; how it was run: as §2
Mus musculus [11] = test: Nephrotoxicity in Kunming mouse at 5 to 500 mg/kg, ip after 14 days by macroscopic method; type: toxicity, organism-based; conditions: in vivo, 336 h
[12] = Cytotoxicity against human BGC cells assessed as cell growth inhibition after 24 hrs by MTT assay; type: functional, cell-based; how it was run: as §2
Mus musculus [13] = test: Hepatotoxicity in Kunming mouse at 5 to 500 mg/kg, ip after 14 days by macroscopic method; type: toxicity, organism-based; conditions: in vivo, 336 h
Sarcoma-180 [14] = test: Antitumor activity against mouse Sarcoma 180 cells implanted in mouse assessed as tumor growth inhibition at 30 mg/kg, ip administered once per day for 7 consecutive days starting from 24 hrs post tumor inoculation and measured on day 21 post tumor inoculation relative to control; type: functional; conditions: Sarcoma-180, ip, read-out: TGI
How it was run: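 Tumour cells passaged in mice for 7 days, then 2 × 10^6 viable cells given s.c. into the armpit of female mice, 10 per group. […] CTX at 30 mg kg-1 as reference, vehicle as negative control. Body weight recorded every 3 days. Tumours excised and weighed on day 21. Inhibition = (C − T)/C × 100, using mean tumour weights.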

[15] = test system: Lewis lung carcinoma cell line; test: animal or person; conditions: Mus musculus, ip, read-out: TGI
[16] = test system: Lewis lung carcinoma cell line; test: Antitumor activity against mouse LLC cells implanted in mouse assessed as tumor growth inhibition at 10 mg/kg, ip administered once per day for 7 consecutive days starting from 24 hrs post tumor inoculation and measured on day 21 post tumor inoculation relative to control; type: functional; conditions: read-out: TGI; how it was run: as §3
[17] = test system: Lewis lung carcinoma cell line; test: Antitumor activity against mouse LLC cells implanted in mouse assessed as tumor growth inhibition at 7.5 mg/kg, ip administered once per day for 7 consecutive days starting from 24 hrs post tumor inoculation and measured on day 21 post tumor inoculation relative to control; type: functional; conditions: read-out: TGI; how it was run: as §3
Sarcoma-180 [18] = test: Antitumor activity against mouse Sarcoma 180 cells implanted in mouse assessed as tumor growth inhibition at 7.5 mg/kg, ip administered once per day for 7 consecutive days starting from 24 hrs post tumor inoculation and measured on day 21 post tumor inoculation relative to control; type: functional; conditions: Sarcoma-180, ip, read-out: TGI; how it was run: as §3
[19] = test system: Lewis lung carcinoma cell line; test: Antitumor activity against mouse LLC cells implanted in mouse assessed as tumor growth inhibition at 8.3 mg/kg, ip administered once per day for 7 consecutive days starting from 24 hrs post tumor inoculation and measured on day 21 post tumor inoculation relative to control; type: functional; conditions: read-out: TGI; how it was run: as §3
HT-29 [20] = test: Antimigratory activity against human HT-29 cells assessed as reduction in wound closure at 0.5 to 50 uM after 24 hrs by inverted microscopic method; type: functional, cell-based
How it was run: (§4)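 HT-29 or LLC cells (about 1×10^6/mL) were grown to 90% confluence and given a single straight pipette-tip scratch. After a PBS wash, fresh FBS-containing medium with various compound concentrations was added for 24 h. Migration distance was measured under an inverted microscope. Each assay was done three times, with CA4P as positive control.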

Chorioallantoic membrane = test: In vivo antiangiogenic activity in chicken embryo chorioallantoic membrane at 50 uM/disc after 48 hrs by microscopic method; type: functional, organism-based; conditions: Gallus gallus
[21] = test system: Lewis lung carcinoma cell line; test: Antimigratory activity against mouse LLC cells assessed as reduction in wound closure at 50 uM after 24 hrs by inverted microscopic method; type: functional, cell-based; how it was run: as §4
Sarcoma-180 [22] = test: Antitumor activity against mouse Sarcoma 180 cells implanted in mouse assessed as tumor growth inhibition at 8.3 mg/kg, ip administered once per day for 7 consecutive days starting from 24 hrs post tumor inoculation and measured on day 21 post tumor inoculation relative to control; type: functional; conditions: Sarcoma-180, ip, read-out: TGI; how it was run: as §3

SMILES	Activity (Mus musculus [1])	LD50 at 14 days [2] [mg/kg]	Activity (Mus musculus [3])	Activity (Mus musculus [4])	IC50 [5] [µM]	inhibition in vivo at 10 mg/kg (Sarcoma-180 [6]) [%]	IC50 (HepG2) [µM]	Activity (Mus musculus [7])	IC50 (A-375) [µM]	Activity (Mus musculus [8])	IC50 (769-P) [µM]	IC50 (HT-29 [9]) [µM]	IC50 (SK-OV-3) [µM]	Activity (Mus musculus [10])	IC50 (MCF7) [µM]	IC50 (ECa-109 cell line) [µM]	Activity (Mus musculus [11])	IC50 [12] [µM]	Activity (Mus musculus [13])	inhibition in vivo at 30 mg/kg (Sarcoma-180 [14]) [%]	further results
Cc1nccc2c3ccc(OCCCCn4c5ccccc5c5ccncc54)cc3n(CCCc3ccccc3)c12.Cl	Non-Toxic	50	Non-Toxic	Non-Toxic	9.6	33.5	9.7	Non-Toxic	33.4	Toxic	10.7	15.9	13.8	Non-Toxic	4.5	9.5	Non-Toxic	8.5	Non-Toxic	–	–
O=P1(N(CCCl)CCCl)NCCCO1 (stereo not drawn) [CYCLOPHOSPHAMIDE ANHYDROUS]	–	–	–	–	–	–	–	–	–	–	–	–	–	–	–	–	–	–	–	82.5	inhibition in vivo at 30 mg/kg [15]: 80.7%
CCCCn1c2cc(OCCCCn3c4ccccc4c4ccnc(C)c43)ccc2c2ccnc(C)c21.Cl	Non-Toxic	50	Non-Toxic	Non-Toxic	13.3	53.3	15.7	Non-Toxic	14.1	Toxic	15.3	16.4	21.7	Non-Toxic	11.2	12.2	Non-Toxic	33.6	Non-Toxic	–	inhibition in vivo at 10 mg/kg [16]: 27.2%
Cc1nccc2c3ccc(OCCCCn4c5ccccc5c5ccnc(-c6cccs6)c54)cc3n(CCCc3ccccc3)c12.Cl	Non-Toxic	37.5	Non-Toxic	Non-Toxic	4.2	–	8.1	Non-Toxic	14.6	Toxic	11.9	18.1	11.2	Non-Toxic	12	4.9	Non-Toxic	11.4	Non-Toxic	–	inhibition in vivo at 7.5 mg/kg [17]: 31.6%; inhibition in vivo at 7.5 mg/kg (Sarcoma-180 [18]): 47.3%
Cc1nccc2c3ccccc3n(CCCCOc3ccc4c5ccnc(C)c5n(CCCc5ccccc5)c4c3)c12.Cl	Non-Toxic	150	Non-Toxic	Non-Toxic	4.4	–	9.1	Non-Toxic	8.4	Toxic	9.9	14.1	13.1	Non-Toxic	4	9.9	Non-Toxic	7.4	Non-Toxic	36.7	–
COc1ccc(-c2nccc3c4ccccc4n(CCCCOc4ccc5c6ccnc(C)c6n(CCCc6ccccc6)c5c4)c23)cc1.Cl	Non-Toxic	41.5	Non-Toxic	Non-Toxic	3.4	–	14.1	Non-Toxic	13.6	Toxic	4.9	13.3	4.2	Non-Toxic	8.5	4.5	Non-Toxic	12.1	Non-Toxic	–	inhibition in vivo at 8.3 mg/kg [19]: 48.1%; Activity (HT-29 [20]): Active; Activity (Chorioallantoic membrane): Active; Activity [21]: Active; inhibition in vivo at 8.3 mg/kg (Sarcoma-180 [22]): 54.6%
